Molecular target: Kappa-type opioid receptor (Homo sapiens, UniProt P41145)
Assay: Agonist activity at human KOR expressed in CHO cells assessed as inhibition of forskolin-induced cAMP accumulation after 30 mins by luminescence assay
Type: functional, cell-based
Procedure, shortened: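 CHO cells stably expressing KOR or MOR, plated at 10 000 cells/well and incubated overnight at 37 °C. Compounds given as 10-point serial dilutions (1% DMSO final) with 20 μM forskolin final in HBSS/10 mM HEPES. Incubation 30 min at 37 °C, then detection reagents overnight at room temperature. HitHunter cAMP luminescence read-out; data normalized to vehicle and forskolin-only controls, nonlinear regression.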

Sequence of Kappa-type opioid receptor (P41145 whole entry): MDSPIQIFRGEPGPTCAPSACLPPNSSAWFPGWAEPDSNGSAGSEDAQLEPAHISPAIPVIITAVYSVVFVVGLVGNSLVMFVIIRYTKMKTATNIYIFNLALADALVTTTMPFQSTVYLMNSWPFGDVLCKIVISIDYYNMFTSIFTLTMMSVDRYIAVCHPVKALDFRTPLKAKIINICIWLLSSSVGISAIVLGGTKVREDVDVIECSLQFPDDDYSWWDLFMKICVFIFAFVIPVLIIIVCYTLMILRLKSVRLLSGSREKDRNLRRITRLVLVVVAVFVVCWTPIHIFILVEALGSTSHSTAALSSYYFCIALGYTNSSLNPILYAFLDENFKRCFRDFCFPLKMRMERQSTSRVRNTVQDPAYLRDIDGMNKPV

Compound	EC50	Emax
COC(=O)[C@@H]1C[C@H](OC(C)=O)C(=O)[C@H]2[C@@]1(C)CC[C@H]1C(=O)O[C@H](c3ccoc3-c3cccc(OC)c3)C[C@]21C	8.6 nM	100%
COC(=O)[C@@H]1C[C@H](OC(C)=O)C(=O)[C@H]2[C@@]1(C)CC[C@H]1C(=O)O[C@H](c3ccoc3-c3ccco3)C[C@]21C	6.7 nM	100%
COC(=O)[C@@H]1C[C@H](OC(C)=O)C(=O)[C@H]2[C@@]1(C)CC[C@H]1C(=O)O[C@H](c3ccoc3-c3ccccc3F)C[C@]21C	1.2 nM	100%
COC(=O)[C@@H]1C[C@H](OC(C)=O)C(=O)[C@H]2[C@@]1(C)CC[C@H]1C(=O)O[C@H](c3ccoc3C3CC3)C[C@]21C	1 nM	100%
CCc1occc1[C@@H]1C[C@]2(C)[C@H]3C(=O)[C@@H](OC(C)=O)C[C@@H](C(=O)OC)[C@]3(C)CC[C@H]2C(=O)O1	2.9 nM	100%
COC(=O)[C@@H]1C[C@H](OC(C)=O)C(=O)[C@H]2[C@@]1(C)CC[C@H]1C(=O)O[C@H](c3ccoc3-c3ccc4ccccc4c3)C[C@]21C	25 nM	100%
COC(=O)[C@@H]1C[C@H](OC(C)=O)C(=O)[C@H]2[C@@]1(C)CC[C@H]1C(=O)O[C@H](c3ccoc3-c3ccccc3N)C[C@]21C	430 nM	100%
CC#Cc1occc1[C@@H]1C[C@]2(C)[C@H]3C(=O)[C@@H](OC(C)=O)C[C@@H](C(=O)OC)[C@]3(C)CC[C@H]2C(=O)O1	26 nM	100%
COC(=O)[C@@H]1C[C@H](OC(C)=O)C(=O)[C@H]2[C@@]1(C)CC[C@H]1C(=O)O[C@H](c3ccoc3-c3ccc(F)cc3)C[C@]21C	54 nM	100%
COC(=O)[C@@H]1C[C@H](OC(C)=O)C(=O)[C@H]2[C@@]1(C)CC[C@H]1C(=O)O[C@H](c3ccoc3-c3ccc([N+](=O)[O-])cc3)C[C@]21C	170 nM	100%
COC(=O)[C@@H]1C[C@H](OC(C)=O)C(=O)[C@H]2[C@@]1(C)CC[C@H]1C(=O)O[C@H](c3ccoc3C=O)C[C@]21C	7.3 nM	100%
COC(=O)[C@@H]1C[C@H](OC(C)=O)C(=O)[C@H]2[C@@]1(C)CC[C@H]1C(=O)O[C@H](c3ccoc3C#Cc3ccccc3OC)C[C@]21C	6100 nM	100%
COC(=O)[C@@H]1C[C@H](OC(C)=O)C(=O)[C@H]2[C@@]1(C)CC[C@H]1C(=O)O[C@H](c3ccoc3CCc3ccccc3)C[C@]21C	38 nM	100%
COC(=O)[C@@H]1C[C@H](OC(C)=O)C(=O)[C@H]2[C@@]1(C)CC[C@H]1C(=O)O[C@H](c3ccoc3-c3ccsc3)C[C@]21C	4.3 nM	100%
COC(=O)[C@@H]1C[C@H](OC(C)=O)C(=O)[C@H]2[C@@]1(C)CC[C@H]1C(=O)O[C@H](c3ccoc3-c3ccccc3[N+](=O)[O-])C[C@]21C	360 nM	100%
COC(=O)[C@@H]1C[C@H](OC(C)=O)C(=O)[C@H]2[C@@]1(C)CC[C@H]1C(=O)O[C@H](c3ccoc3-c3ccccc3)C[C@]21C	1.3 nM	100%
COC(=O)[C@@H]1C[C@H](OC(C)=O)C(=O)[C@H]2[C@@]1(C)CC[C@H]1C(=O)O[C@H](c3ccoc3/C=C/c3ccccc3)C[C@]21C	20 nM	100%
COC(=O)[C@@H]1C[C@H](OC(C)=O)C(=O)[C@H]2[C@@]1(C)CC[C@H]1C(=O)O[C@H](c3ccoc3-c3cccc(C)c3)C[C@]21C	3.4 nM	100%
COC(=O)[C@@H]1C[C@H](OC(C)=O)C(=O)[C@H]2[C@@]1(C)CC[C@H]1C(=O)O[C@H](c3ccoc3-c3ccc(OC)cc3)C[C@]21C	16 nM	100%
COC(=O)[C@@H]1C[C@H](OC(C)=O)C(=O)[C@H]2[C@@]1(C)CC[C@H]1C(=O)O[C@H](c3ccoc3C#CCCCO)C[C@]21C	890 nM	100%
COC(=O)[C@@H]1C[C@H](OC(C)=O)C(=O)[C@H]2[C@@]1(C)CC[C@H]1C(=O)O[C@H](c3ccoc3C#Cc3ccccc3C(F)(F)F)C[C@]21C	430 nM	100%

Compound	EC50	Emax
COC(=O)[C@@H]1C[C@H](OC(C)=O)C(=O)[C@H]2[C@@]1(C)CC[C@H]1C(=O)O[C@H](c3ccoc3-c3ccc(C)cc3)C[C@]21C	2.3 nM	100%
COC(=O)[C@@H]1C[C@H](OC(C)=O)C(=O)[C@H]2[C@@]1(C)CC[C@H]1C(=O)O[C@H](c3ccoc3-c3ccccc3C)C[C@]21C	5.4 nM	100%
COC(=O)[C@@H]1C[C@H](OC(C)=O)C(=O)[C@H]2[C@@]1(C)CC[C@H]1C(=O)O[C@H](c3cc(Br)oc3Br)C[C@]21C	240 nM	100%
COC(=O)[C@@H]1C[C@H](OC(C)=O)C(=O)[C@H]2[C@@]1(C)CC[C@H]1C(=O)O[C@H](c3ccoc3-c3cccc(F)c3)C[C@]21C	12 nM	100%
COC(=O)[C@@H]1C[C@H](OC(C)=O)C(=O)[C@H]2[C@@]1(C)CC[C@H]1C(=O)O[C@H](c3ccoc3C(F)(F)F)C[C@]21C	31 nM	100%
COC(=O)[C@@H]1C[C@H](OC(C)=O)C(=O)[C@H]2[C@@]1(C)CC[C@H]1C(=O)O[C@H](c3ccoc3-c3cccc4ccccc34)C[C@]21C	37 nM	100%
COC(=O)[C@@H]1C[C@H](OC(C)=O)C(=O)[C@H]2[C@@]1(C)CC[C@H]1C(=O)O[C@H](c3ccoc3-c3cccc([N+](=O)[O-])c3)C[C@]21C	450 nM	100%
C=Cc1occc1[C@@H]1C[C@]2(C)[C@H]3C(=O)[C@@H](OC(C)=O)C[C@@H](C(=O)OC)[C@]3(C)CC[C@H]2C(=O)O1	0.96 nM	100%
COC(=O)[C@@H]1C[C@H](OC(C)=O)C(=O)[C@H]2[C@@]1(C)CC[C@H]1C(=O)O[C@H](c3ccoc3-c3ccc(C(F)(F)F)cc3)C[C@]21C	1020 nM	100%
COC(=O)[C@@H]1C[C@H](OC(C)=O)C(=O)[C@H]2[C@@]1(C)CC[C@H]1C(=O)O[C@H](c3ccoc3C#N)C[C@]21C	9.4 nM	100%
COC(=O)[C@@H]1C[C@H](OC(C)=O)C(=O)[C@H]2[C@@]1(C)CC[C@H]1C(=O)O[C@H](c3ccoc3-c3cccc(C(F)(F)F)c3)C[C@]21C	27 nM	100%
COC(=O)[C@@H]1C[C@H](OC(C)=O)C(=O)[C@H]2[C@@]1(C)CC[C@H]1C(=O)O[C@H](c3coc(C(F)(F)F)c3)C[C@]21C	3.1 nM	100%
COC(=O)[C@@H]1C[C@H](OC(C)=O)C(=O)[C@H]2[C@@]1(C)CC[C@H]1C(=O)O[C@H](c3ccoc3-c3ccoc3)C[C@]21C	6.5 nM	100%
COC(=O)[C@@H]1C[C@H](OC(C)=O)C(=O)[C@H]2[C@@]1(C)CC[C@H]1C(=O)O[C@H](c3ccoc3-c3ccccc3OC)C[C@]21C	10 nM	100%
COC(=O)[C@@H]1C[C@H](OC(C)=O)C(=O)[C@H]2[C@@]1(C)CC[C@H]1C(=O)O[C@H](c3ccoc3CO)C[C@]21C	3.3 nM	100%
COC(=O)[C@@H]1C[C@H](OC(C)=O)C(=O)[C@H]2[C@@]1(C)CC[C@H]1C(=O)O[C@H](c3ccoc3-c3ccccc3C(F)(F)F)C[C@]21C	8.4 nM	100%
COC(=O)[C@@H]1C[C@H](OC(C)=O)C(=O)[C@H]2[C@@]1(C)CC[C@H]1C(=O)O[C@H](c3ccoc3C#Cc3ccccc3)C[C@]21C	100 nM	100%
COC(=O)[C@@H]1C[C@H](OC(C)=O)C(=O)[C@H]2[C@@]1(C)CC[C@H]1C(=O)O[C@H](c3ccoc3-c3ccc(N)cc3)C[C@]21C	620 nM	65%
CCCC#Cc1occc1[C@@H]1C[C@]2(C)[C@H]3C(=O)[C@@H](OC(C)=O)C[C@@H](C(=O)OC)[C@]3(C)CC[C@H]2C(=O)O1	9250 nM	100%
COC(=O)[C@@H]1C[C@H](OC(C)=O)C(=O)[C@H]2[C@@]1(C)CC[C@H]1C(=O)O[C@H](c3cc(C)oc3C)C[C@]21C	250 nM	100%
COC(=O)[C@@H]1C[C@H](OC(C)=O)C(=O)[C@H]2[C@@]1(C)CC[C@H]1C(=O)O[C@H](c3ccoc3-c3cccc(N)c3)C[C@]21C	630 nM	100%
